CSN deneddyl inh: inhibitors of CSN-mediated cullin deneddylation, primary screen, biochemical, fluorescence polarization, uHTS. COP9 signalosome complex subunit 5 (Homo sapiens), Q92905. Purified CSN, SCF-Nedd8-OG deneddylation. inhibition, % at 12.5 µM. hit rate 0.38% among 360,000. AID 651999, 2013;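 active = pattern-corrected inhibition above about 35%, with an unprinted fluorescence ratio check between 0.5 and 1.5, limit read from the data, passing the limit was not always enough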;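 also: 0% = enzyme with substrate and 100% = substrate without enzyme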
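test system = HEK293T-derived human Csn5 enzyme | amount = 0.24 nM Csn5 enzyme, final concentration | medium = Tris/NaCl/DTT buffer, pH 7.5 | schedule = 90 min reaction at room temperature | signal = FP | evaluation = inhibition of Csn5 cleavage, % | compound dosing = single dose of 12.5 µM compound with 0.25% DMSO | probe or stimulus = 10 nM SCFSkp2-Nedd8OG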
Rev-erbA mod: modulators of Rev-erb alpha DNA binding, primary screen, biochemical, FITC-DNA, fluorescence polarization, uHTS; Nuclear receptor subfamily 1 group D member 1 (Homo sapiens), P20393; Rev-erbα–FITC-DNA binding, 90 min; activity, % at 10 µM; hit rate 0.79% among 370,000;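 active = activity above about 14%, limit read from the data; passing the limit was not always enough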;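 also: 0% = DMSO wells with 35 nM protein and 100% = DMSO wells with 750 nM protein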
HNF4A DNA FP: change in binding of human HNF4A to DNA, primary screen, biochemical, fluorescence polarization, FITC-DNA; Hepatocyte nuclear factor 4-alpha (Homo sapiens), P41235; 1 h; activity change, % at 10 µM; hit rate 0.3% among 360,000; in the data active = activity change above about 30%, passing the limit was not always enough
Target sequence (P41235 whole entry, looked up): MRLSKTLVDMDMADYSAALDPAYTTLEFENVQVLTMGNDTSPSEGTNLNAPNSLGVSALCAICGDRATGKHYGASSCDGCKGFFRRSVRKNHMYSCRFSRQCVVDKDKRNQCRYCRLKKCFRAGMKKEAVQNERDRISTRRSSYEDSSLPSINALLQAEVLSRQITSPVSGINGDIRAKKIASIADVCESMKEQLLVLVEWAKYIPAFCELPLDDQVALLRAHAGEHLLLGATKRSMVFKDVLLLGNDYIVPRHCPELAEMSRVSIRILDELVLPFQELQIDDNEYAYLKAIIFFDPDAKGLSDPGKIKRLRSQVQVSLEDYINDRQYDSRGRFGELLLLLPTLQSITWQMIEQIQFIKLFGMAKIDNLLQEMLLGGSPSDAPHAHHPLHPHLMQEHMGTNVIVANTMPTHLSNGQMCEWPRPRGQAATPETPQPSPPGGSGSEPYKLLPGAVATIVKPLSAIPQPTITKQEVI
TPT1 inhibitor: Candida albicans TPT1 enzyme inhibitors, primary screen, biochemical, fluorescence polarization. tRNA 2'-phosphotransferase TPT1 (Candida albicans SC5314). recombinant caTPT1, FP RNA substrate dephosphorylation. inhibition, % at 5 µM. hit rate 0.81% among 300,000. AID 1962, 2009;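 active = inhibition above the mean of all tested compounds plus 3 SD, set per screening campaign, cut at about 24% in these data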;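 also: plate controls were DMSO alone for no effect and ferristatin control at 100 nM for full effect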
The depositor's hits bear a star; x = not tested or not shown. Hits are enriched below; roughly 1.7% of the tested compounds scored in any of these assays.

SMILES	CSN deneddyl inh	Rev-erbA mod	HNF4A DNA FP	TPT1 inhibitor
CC(C)c1ccc(-n2cccc2/C=C2/C(=N)N3C=CSC3=NC2=O)cc1	22.1	8.7	51.4*	10.1
Cn1cccc1C(C#N)c1cccc(F)c1C#N (centres undefined)	-6.9	3.0	-4.0	-1.2
CC1CCN(c2ccc3c(c2)S(=O)(=O)c2cccc(C(=O)O)c2C3=O)CC1	14.0	9.8	28.1	x
C#CCOCCOCCOCCNc1nc(N2CCN(C(=O)[C@H](Cc3cc4ccccc4[nH]3)n3cc([C@@H](N)CC(C)C)nn3)CC2)nc(N2CCN(C(=O)[C@H](Cc3cc4ccccc4[nH]3)n3cc([C@@H](N)CC(C)C)nn3)CC2)n1	50.0*	x	24.6	0.3
O=C(C(=O)N1CCC(CNS(=O)(=O)c2cccc(C(F)(F)F)c2)CC1)c1cc2ccccc2o1	x	13.6	x	x
Cc1ccc(-n2c(=O)c3cc4c(=O)n(-c5ccc(C)c(C)c5)c(=O)c4c(C(=O)c4ccc(C(=O)O)cc4)c3c2=O)cc1C	83.9*	-0.1	-57.6	-1.4
Cn1c(N)c(C(=O)CSc2nnc(-c3c[nH]c4ccccc34)n2C2CC2)c(=O)[nH]c1=O	35.3*	-1.7	-1.8	x
O=C(N[C@H](C(=O)N1CCC[C@H]1C(=O)NC1CCCC1)C1CCCCC1)c1ccco1	x	-0.3	x	x
Cn1cccc1C(C#N)(CC#N)c1cccc(F)c1C#N (centres undefined)	101.1*	-2.2	1.9	-1.2
Cc1c(CCOC(=O)C23CC4(C)CC(C)(CC(C)(C4)C2)C3)sc[n+]1CC(=O)c1ccccc1	3.0	3.6	80.9*	1.4
CCS(=O)(=O)Nc1ccc(-c2nnc(SCC(=O)c3ccc(NC(C)=O)c(OC)c3)o2)cc1	45.8*	-0.3	1.6	-5.0
COc1ccccc1/C=N/NC(=O)CC(=O)Nc1ccc(Cl)c(Cl)c1	-3.1	3.4	44.4*	-2.5
O=C(CN1CCN(Cc2ccccc2Cl)CC1)N/N=C\c1ccccc1F	x	-0.3	x	x
COc1ccc(-c2cc(-c3nnc(SCC(=O)Nc4ccc(OCc5ccccc5)cc4)n3N)[nH]n2)cc1	x	-25.6	x	x
CC[C@H](C)[C@H](N)C(=O)O	x	-3.4	x	x
O=C(CSc1nnc(COc2ccccc2)n1-c1ccc(Cl)cc1)Nc1ccc2c(c1)OCCO2	x	1.9	x	x
O=C(CN1CCN(Cc2ccccc2)CC1)Nc1cccc(Cl)c1	0.2	-2.8	3.6	-2.3
COc1ccc(CCNc2nc(C)c(C(C)=O)s2)cc1OC	0.5	x	2.0	-1.5
Cn1nc(-c2ccc(C(=O)Nc3ccc(F)cc3)cc2)c2ccccc2c1=O	44.4*	x	1.0	-1.3
CCCCc1c(-c2ccccc2OC)ncn1C1CCCCC1	x	-3.5	x	x
O=S1(=O)N[C@@H](Cc2ccccc2)COc2cc(NC3CC3)ccc21	x	4.2	x	x
CCc1ccccc1NC(=O)CN1CCN(CC(=O)Nc2ccc3c(c2)OC2(CCCCC2)O3)CC1	45.9*	-7.2	-0.5	x
CC(C)OC(=O)CSc1nnc2c3ccccc3n(C)c2n1	-2.9	-0.1	-0.5	-2.2
NCCCC(C(=O)O)N(C(=O)OCc1ccccc1)C(=O)OCc1ccccc1 (centres undefined)	x	2.8	x	x
Cc1ccc(S(=O)(=O)NCCC(=O)Oc2ccc3ccc(=O)oc3c2)cc1	41.3*	-10.3	5.5	3.2
SMILES	CSN deneddyl inh	Rev-erbA mod	HNF4A DNA FP	TPT1 inhibitor
Cc1cccc(C(=O)NC(=S)Nc2ccccc2C(=O)O)c1	78.5*	0.1	7.8	-3.0
C#CCOCCOCCOCCNc1nc(N2CCN(C(=O)C([C@@H](C)O)n3cc([C@@H](N)CCCCN)nn3)CC2)nc(N2CCN(C(=O)[C@H](CO)n3cc([C@@H](N)C(C)C)nn3)CC2)n1 (some centres undefined)	24.8	-5.5	77.9*	x
CCOC(=O)[C@@H]1CSCCS(=O)(=O)N1C(=O)[C@H](CC(C)C)NC(=O)OC(C)(C)C	x	-5.2	x	x
O=C(Cc1nc2ccccc2[nH]c1=O)c1ccccc1	-3.0	6.5	38.3*	x
CCOC(=O)c1c(NC(=O)c2cc(-c3ccc(O)cc3)on2)sc(C(C)=O)c1C	10.2	-26.6	153.8*	1.8
C=CCNc1cccc2c1S(=O)(=O)N[C@H](CC(C)C)CO2	x	-6.0	x	x
Cc1nc(CS(=O)c2ccc(Cl)cc2)cc(NCc2ccc(Cl)cc2Cl)n1 (centres undefined)	52.0*	3.3	0.0	4.1
CCn1c(O)c(/C=N/NC(=O)c2ccncc2)c(=O)n(CC)c1=S	130.6	-0.6	77.7*	x
Cc1nc2cc[nH]n2c(=O)c1CCc1ccccc1	x	-0.8	x	x
Cc1ccc(C(=O)NC(=S)NNC(=O)COc2ccccc2C)cc1	-8.4	-7.3	26.7*	-1.9
CCOC(=O)C1=C(c2ccccc2)NC(=O)NC1c1ccc(OC)cc1 (centres undefined)	107.3*	1.4	-3.9	-1.6
OC(COCc1ccccc1)CN1CCCC1 (centres undefined)	37.1*	-4.6	4.0	1.9
CN(C)c1ccc(/C=C/c2ccc3c4ccccc4ccc3[n+]2-c2ccccc2)cc1	57.1*	-8.2	28.1	x
Cc1ccc(-c2nc3ccc(C)cn3c2Cc2cccc(Cl)c2)cc1	2.5	3.0	1.7	x
Cc1ccc(OCCNC(=O)[C@@H](Cc2ccccc2)NC(=O)[C@H]2O[C@@H](n3ccc(=O)[nH]c3=O)[C@H](O)[C@@H]2O)cc1C	x	-5.2	x	x
N=c1c(S(=O)(=O)c2ccc(Cl)cc2)cc2c(=O)n3ccccc3nc2n1Cc1ccco1	40.2*	-4.1	4.9	8.0
Cc1ccccc1Cn1cccc1/C=C1/C(=N)N2C=CSC2=NC1=O	41.0*	-4.6	5.0	18.9
COc1cccc(CNC(=O)[C@H]2CCCN2C(=O)[C@H]2CCCN2C(=O)c2ccc(F)c(C(F)(F)F)c2)c1	x	-4.1	x	x
CCC[C@H]1[C@@H](OC(=O)NC(CC)CC)CC[C@@]23CCCN2C(=O)CCC[C@@H]13	x	0.9	x	x
COc1ccc(C(=O)NCc2ccc(-c3nc4ccccc4s3)cc2)cc1	2.6	1.4	2.8	-2.2
COCCNC(=O)c1sc2ncn(CC(=O)N3CCCCC3)c(=O)c2c1C	1.0	-1.0	64.5*	-6.5
Cc1sc2nc(COC(=O)c3ccc(O)cc3)[nH]c(=O)c2c1C	4.8	8.8	3.7	4.0
O=c1cc(-c2ccccc2Cl)oc2c(NS(=O)(=O)c3cc(Cl)cc(Cl)c3O)ccc(O)c12	47.1*	x	-21.5	1.5
CN1c2ccccc2C(=O)/C(=C\Nc2ccc(F)cc2)S1(=O)=O	-1.9	1.5	-1.1	0.8
